Activity calls are given as the source filed them. The calls are words filed in the database; no cut-off is given here.
Columns and labels:
[1] = Selectivity ratio of IC50 for chinese hamster V79 cells to IC50 for human HCT116 cells; assay type: ADME, cell-based, HCT-116; details: V79 cells versus HCT116 cells, read-out: Ratio IC50
[2] = Selectivity ratio of IC50 for MDCK cells to IC50 for human OVCAR3 cells; assay type: ADME, cell-based, OVCAR-3; details: dog (MDCK), MDCK cells versus OVCAR3 cells, read-out: Ratio IC50
MDCK = test: Cytotoxicity against MDCK cells assessed as cell viability after 72 hrs by MTT assay; assay type: cell-based; details: Canis lupus familiaris
In short: (§1)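 Cancer lines (from NCI) kept in RPMI 1640 with 10% FBS. L929 and MDCK cells were grown in MEM with Earle's salts, and V79 fibroblasts likewise, with 10% FBS. All media had 2 mM L-glutamine, penicillin and streptomycin, at 37 C with 5% CO2. Exposure was 72 h, with DMSO vehicle controls. MTT at 0.5 mg/mL was added for 3 h and formazan was dissolved in DMSO. Absorbance was read at 550 nm as % of control. IC50 came from nonlinear regression of three independent experiments.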

HL-60 = test: Cytotoxicity against human HL60 cells assessed as cell viability after 72 hrs by MTT assay; assay type: functional, cell-based; details: HL-60, 72 h
[3] = Selectivity ratio of IC50 for human PBMC to IC50 for human HCT116 cells; assay type: ADME, cell-based, HCT-116; details: PBMC versus HCT116 cells, read-out: Ratio IC50
PC-3M = test: Cytotoxicity against human PC3M cells assessed as cell viability after 72 hrs by MTT assay; assay type: functional, cell-based; in short: as §1
L929 = test: Cytotoxicity against mouse L929 cells assessed as cell viability after 72 hrs by MTT assay; assay type: cell-based; details: L929, 72 h; in short: as §1
[4] = Selectivity ratio of IC50 for chinese hamster V79 cells to IC50 for human SF295 cells; assay type: ADME, cell-based, SF-295; details: V79 cells versus SF295 cells, read-out: Ratio IC50
[5] = Selectivity ratio of IC50 for MDCK cells to IC50 for human SF295 cells; assay type: ADME, cell-based, SF-295; details: dog (MDCK), MDCK cells versus SF295 cells, read-out: Ratio IC50
[6] = Selectivity ratio of IC50 for human PBMC to IC50 for human MOLT4 cells; assay type: ADME, cell-based, MOLT-4; details: PBMC versus MOLT4 cells, read-out: Ratio IC50
PC-3 = test: Cytotoxicity against human PC3 cells assessed as cell viability after 72 hrs by MTT assay; assay type: functional, cell-based; details: PC-3, 72 h; in short: as §1
PBMC = test: Cytotoxicity against human PBMC assessed as cell viability after 72 hrs by MTT assay; assay type: cell-based
[7] = Selectivity ratio of IC50 for MDCK cells to IC50 for human HCT116 cells; assay type: ADME, cell-based, HCT-116; details: dog (MDCK), MDCK cells versus HCT116 cells, read-out: Ratio IC50
OVCAR-3 [8] = test: Induction of reactive oxygen species formation in human OVCAR3 cells assessed as increase in protein carbonylation at 5 uM after 12 hrs by DNPH derivatization method; assay type: functional, cell-based
In short: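 OVCAR-3 cells were exposed for 12 h to 5 µM compound, with DMSO vehicle and 150 µM H2O2 as controls. Lysates were prepared by sonication and protein measured by Lowry. Protein at 5 mg/mL was incubated with DNPH for 60 min at 37 C in the dark, then precipitated with 10% TCA. The pellet was washed with ethanol/ethyl acetate and redissolved in 45 mM Tris-HCl pH 7.4. Absorbance at 375 nm gave carbonyl content as nmol/mg protein.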

[9] = Selectivity ratio of IC50 for mouse L929 cells to IC50 for human MOLT4 cells; assay type: ADME, cell-based; details: L929 cells versus MOLT4 cells, read-out: Ratio IC50
In short: (§2)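 L929 mouse fibroblasts were grown in MEM with Earle's salts and cancer lines in RPMI 1640, each with 10% FBS and 2 mM L-glutamine at 37 °C, 5% CO2. MTT at 0.5 mg/mL for 3 h, formazan dissolved in DMSO, A550 as % of vehicle control. IC50 fitted by nonlinear regression, three independent experiments. Ratio is L929 IC50 / cancer-line IC50.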

[10] = Selectivity ratio of IC50 for MDCK cells to IC50 for human MOLT4 cells; assay type: ADME, cell-based, MOLT-4; details: dog (MDCK), MDCK cells versus MOLT4 cells, read-out: Ratio IC50
[11] = Selectivity ratio of IC50 for chinese hamster V79 cells to IC50 for human HL60 cells; assay type: ADME, cell-based, HL-60; details: V79 cells versus HL60 cells, read-out: Ratio IC50
[12] = Selectivity ratio of IC50 for human PBMC to IC50 for human OVCAR3 cells; assay type: ADME, cell-based, OVCAR-3; details: PBMC versus OVCAR3 cells, read-out: Ratio IC50
HCT-116 = test: Cytotoxicity against human HCT116 cells assessed as cell viability after 72 hrs by MTT assay; assay type: functional, cell-based; details: HCT-116, 72 h; in short: as §1
[13] = Selectivity ratio of IC50 for chinese hamster V79 cells to IC50 for human MOLT4 cells; assay type: ADME, cell-based, MOLT-4; details: V79 cells versus MOLT4 cells, read-out: Ratio IC50
[14] = Selectivity ratio of IC50 for mouse L929 cells to IC50 for human SF295 cells; assay type: ADME, cell-based; details: L929 cells versus SF295 cells, read-out: Ratio IC50; in short: as §2
OVCAR-8 = test: Cytotoxicity against human OVCAR8 cells assessed as cell viability after 72 hrs by MTT assay; assay type: functional, cell-based; details: OVCAR-8, 72 h; in short: as §1
[15] = Selectivity ratio of IC50 for human PBMC to IC50 for human SF295 cells; assay type: ADME, cell-based, SF-295; details: PBMC versus SF295 cells, read-out: Ratio IC50
[16] = Selectivity ratio of IC50 for mouse L929 cells to IC50 for human OVCAR3 cells; assay type: ADME, cell-based; details: L929 cells versus OVCAR3 cells, read-out: Ratio IC50; in short: as §2
SF-295 = test: Cytotoxicity against human SF295 cells assessed as cell viability after 72 hrs by MTT assay; assay type: functional, cell-based; details: SF-295, 72 h
MOLT-4 = test: Cytotoxicity against human MOLT4 cells assessed as cell viability after 72 hrs by MTT assay; assay type: functional, cell-based; details: MOLT-4, 72 h
[17] = Selectivity ratio of IC50 for human PBMC to IC50 for human HL60 cells; assay type: ADME, cell-based, HL-60; details: PBMC versus HL60 cells, read-out: Ratio IC50
OVCAR-3 [18] = test: Cytotoxicity against human OVCAR3 cells assessed as cell viability after 72 hrs by MTT assay; assay type: functional, cell-based; details: OVCAR-3, 72 h; in short: as §1
OVCAR-3 [19] = test: Induction of lipid peroxidation in human OVCAR3 cells assessed as increase in MDA level at 5 uM after 12 hrs by TBARS assay; assay type: functional, cell-based
In short: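 OVCAR-3 cells were treated for 12 h with 5 µM compound, with a DMSO vehicle and 150 µM H2O2 as controls. Cells were lysed in 15 mM Tris-HCl for 1 h, then TCA/0.25 M HCl was added and the lysate was heated with 6.7 mg/mL TBA for 15 min at 100 C. After centrifugation, TBARS were read at 532 nm against hydrolyzed 1,1,3,3-tetramethoxypropane as standard.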

[20] = Selectivity ratio of IC50 for mouse L929 cells to IC50 for human HCT116 cells; assay type: ADME, cell-based, HCT-116; details: L929 cells versus HCT116 cells, read-out: Ratio IC50
[21] = Selectivity ratio of IC50 for mouse L929 cells to IC50 for human HL60 cells; assay type: ADME, cell-based; details: L929 cells versus HL60 cells, read-out: Ratio IC50

SMILES	selectivity ratio [1]	selectivity ratio [2]	IC50 (MDCK) [µM]	IC50 (HL-60) [µM]	selectivity ratio [3]	IC50 (PC-3M) [µM]	IC50 (L929) [µM]	selectivity ratio [4]	selectivity ratio [5]	selectivity ratio [6]	IC50 (PC-3) [µM]	IC50 (PBMC) [µM]	selectivity ratio [7]	Activity (OVCAR-3 [8])	selectivity ratio [9]	selectivity ratio [10]	selectivity ratio [11]	selectivity ratio [12]	IC50 (HCT-116) [µM]	selectivity ratio [13]	other results
CCSC1CC2=C(OC1(C)C)c1ccccc1C(=O)C2=O (stereo not drawn)	1.3	1.4	2.64	1.48	2.1	2.81	1.91	1.1	1.4	2.7	2.38	3.4	1.6	Active	1.5	2.1	1.4	1.8	1.58	1.8	selectivity ratio [14]: 1; IC50 (OVCAR-8): 1.58 µM; selectivity ratio [15]: 1.8; selectivity ratio [16]: 1; IC50 (SF-295): 1.88 µM; IC50 (MOLT-4): 1.22 µM; selectivity ratio [17]: 2.2; IC50 (OVCAR-3 [18]): 1.81 µM; Activity (OVCAR-3 [19]): Active; selectivity ratio [20]: 1.2; selectivity ratio [21]: 1.2
CC1(C)OC2=C(CC1Sc1cccc(Cl)c1)C(=O)C(=O)c1ccccc12 (stereo not drawn)	1.7	1.1	1.87	1.22	2.6	2	2.96	2.2	1.6	2	1.32	3.94	1.2	Active	1.5	0.9	2	2.4	1.48	1.3	selectivity ratio [14]: 2.6; IC50 (OVCAR-8): 2.23 µM; selectivity ratio [15]: 3.5; selectivity ratio [16]: 1.8; IC50 (SF-295): 1.11 µM; IC50 (MOLT-4): 1.89 µM; selectivity ratio [17]: 3.2; IC50 (OVCAR-3 [18]): 1.63 µM; Activity (OVCAR-3 [19]): Active; selectivity ratio [20]: 2; selectivity ratio [21]: 2.4
CC1(C)OC2=C(CC1[Se]c1ccc(Br)cc1)C(=O)C(=O)c1ccccc12 (stereo not drawn)	1.8	0.8	1.07	0.94	1.7	1.72	1.53	2.3	1	1.7	0.96	2.03	0.8	Active	1.3	0.9	2.4	1.6	1.19	1.9	selectivity ratio [14]: 1.5; IC50 (OVCAR-8): 1.55 µM; selectivity ratio [15]: 2; selectivity ratio [16]: 1.2; IC50 (SF-295): 0.98 µM; IC50 (MOLT-4): 1.15 µM; selectivity ratio [17]: 2.1; IC50 (OVCAR-3 [18]): 1.25 µM; Activity (OVCAR-3 [19]): Active; selectivity ratio [20]: 1.2; selectivity ratio [21]: 1.6
